From ChEMBL document CHEMBL4257594 (J Med Chem, 2018)
pEC50, pIC50: −log10 of the molar value. The source made the active and inactive calls. The calls are words filed in the database; no cut-off is given here.

Key:
Cytochrome P450 3A4 [1] = target: T1, Cytochrome P450 3A4 (Homo sapiens, UniProt P08684); experiment: (§1) Inhibition of human liver microsome CYP3A4 at 1 uM expressed in baculosomes using fluorogenic-DBOMF as substrate preincubated for 10 mins followed by substrate addition and measured after 60 mins by fluorescence based assay; format: ADME, microsomes; conditions: microsomes, 1 h, 1 µM
How it was run: (§2)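 CYP3A4 baculosomes preincubated with drug at 1 µM for 10 min at 37 °C before Vivid green substrate added. Fluorescence (ex/em 485/520) read 60 min after substrate addition. Percent inhibition set against 10 μM ketoconazole as the 100% control; mean ± SD of three independent experiments run in triplicate.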

HUVEC [2] = experiment: Anti-angiogenic activity against HUVEC after 24 hrs by scintillation counting based [3H]-thymidine incorporation assay; format: functional, cell-based; conditions: Homo sapiens
How it was run: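 HUVEC seeded at 2000 cells/well and left to settle overnight, then drug added in triplicate for 24 h. Mean ± SD of three independent experiments run in triplicate.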

CYP3A4 = CYP3A4 (Homo sapiens, UniProt P08684); experiment: as §1; format: ADME, microsomes; conditions: recombinant CYP3A4 expressed in baculosomes, probe DBOMF (fluorogenic); how it was run: as §2
[3] = target: T2, NPC intracellular cholesterol transporter 1 (Homo sapiens) (UniProt O15118); experiment: Binding affinity to NPC1 in HUVEC assessed as increase in cholesterol accumulation in late endosome/lysosome at 0.2 uM after 14 hrs by filipin staining-based confocal microscopy; format: cell-based
T2 sequence (whole entry): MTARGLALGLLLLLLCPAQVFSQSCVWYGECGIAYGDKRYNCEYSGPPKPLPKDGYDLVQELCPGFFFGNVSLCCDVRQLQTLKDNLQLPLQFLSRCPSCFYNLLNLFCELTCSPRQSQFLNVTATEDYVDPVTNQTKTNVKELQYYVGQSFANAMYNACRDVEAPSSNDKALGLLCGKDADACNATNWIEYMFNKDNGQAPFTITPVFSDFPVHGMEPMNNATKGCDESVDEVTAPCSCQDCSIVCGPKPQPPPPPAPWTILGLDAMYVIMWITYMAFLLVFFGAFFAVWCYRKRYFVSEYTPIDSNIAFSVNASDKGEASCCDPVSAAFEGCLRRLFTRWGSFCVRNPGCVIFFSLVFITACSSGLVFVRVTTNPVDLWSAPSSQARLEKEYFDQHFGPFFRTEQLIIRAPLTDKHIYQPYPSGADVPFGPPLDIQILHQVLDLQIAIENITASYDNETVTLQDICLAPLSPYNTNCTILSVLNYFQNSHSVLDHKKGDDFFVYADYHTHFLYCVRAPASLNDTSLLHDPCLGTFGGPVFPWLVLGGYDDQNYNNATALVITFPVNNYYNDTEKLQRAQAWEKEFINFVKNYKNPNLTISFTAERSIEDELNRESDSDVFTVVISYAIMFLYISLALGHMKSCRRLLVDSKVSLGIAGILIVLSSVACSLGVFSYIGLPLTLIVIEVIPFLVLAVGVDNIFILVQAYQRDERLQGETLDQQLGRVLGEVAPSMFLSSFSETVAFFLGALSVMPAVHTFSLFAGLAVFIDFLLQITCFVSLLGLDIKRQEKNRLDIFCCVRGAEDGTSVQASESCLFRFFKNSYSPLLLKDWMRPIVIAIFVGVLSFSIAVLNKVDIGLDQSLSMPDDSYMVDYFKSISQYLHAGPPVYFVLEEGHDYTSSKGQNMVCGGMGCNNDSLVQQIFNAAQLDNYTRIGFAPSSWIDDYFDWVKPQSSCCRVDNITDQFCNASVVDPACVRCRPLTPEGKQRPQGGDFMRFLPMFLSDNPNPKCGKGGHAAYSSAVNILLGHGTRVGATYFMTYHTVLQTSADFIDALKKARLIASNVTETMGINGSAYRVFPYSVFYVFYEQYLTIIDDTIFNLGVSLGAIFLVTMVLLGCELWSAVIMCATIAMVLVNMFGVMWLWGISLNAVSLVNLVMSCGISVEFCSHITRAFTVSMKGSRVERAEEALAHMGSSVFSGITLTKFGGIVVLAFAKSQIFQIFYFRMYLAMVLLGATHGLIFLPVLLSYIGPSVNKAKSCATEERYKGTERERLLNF
How it was run: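 Methods give HUVEC (2,000) on chamber slides, settled overnight, then 0.1 µM drug or DMSO for 14 h; legend gives 0.2 μM for 24 h. Cells fixed in 4% paraformaldehyde for 15 min, then stained with 50 µg/ml filipin for 1 h in the dark. Imaged by confocal microscopy at 360/460 nm.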

[4] = target: Non-selective voltage-gated ion channel VDAC1 (Homo sapiens) (UniProt P21796); experiment: Binding affinity to VDAC1 (unknown origin) at 10 uM using itraconazole as probe by photoaffinity probe competitor assay
HUVEC [5] = experiment: Antiangiogenic activity in HUVEC assessed as inhibition of tube formation at 5 uM after 24 hrs by matrigel assay relative to control; format: functional; conditions: Homo sapiens
How it was run: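 HUVEC (70,000 per well) plated on Matrigel-coated wells in medium containing drug or DMSO. After 24 h, stained with 2 μM calcein AM for 15 min, medium replaced, and tube networks imaged by fluorescence microscopy. Total tube length quantified from the images and compared with DMSO.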

[6] = target: Non-selective voltage-gated ion channel VDAC1 (Homo sapiens) (UniProt P21796); experiment: Binding affinity to VDAC1 in HUVEC assessed as AMPK phosphorylation at Thr172 residue after 24 hrs by Western blot analysis; format: cell-based
[7] = target: Non-selective voltage-gated ion channel VDAC1 (Homo sapiens) (UniProt P21796); experiment: Binding affinity to VDAC1 in HUVEC assessed as ACC1 phosphorylation at Ser79 residue at 0.01 to 1 uM after 24 hrs by Western blot analysis; format: cell-based
How it was run: (§3)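 HUVEC treated with 0.01, 0.03, 0.1, 0.3 or 1 μM drug, or DMSO, for 24 h. Lysed in RIPA buffer, protein normalized, then run on Western blot: 5% BSA block 1 h, primary antibody overnight at 4 °C, secondary 1 h, chemiluminescence imaging. Band gray value and area quantified; mean ± SD of three independent experiments.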

HUVEC [8] = experiment: Binding affinity to NPC1/VDAC1 in HUVEC assessed as reduction in mTOR-mediated S6K phosphorylation at Thr389 residue up to 1 uM after 24 hrs Western blot analysis; format: cell-based; conditions: Homo sapiens; how it was run: as §3
Cytochrome P450 3A4 [9] = target: T1, Cytochrome P450 3A4; experiment: Inhibition of human liver microsome CYP3A4 expressed in baculosomes using fluorogenic-DBOMF as substrate preincubated for 10 mins followed by substrate addition and measured after 60 mins by fluorescence based assay; format: ADME, microsomes
HUVEC [10] = experiment: Binding affinity to NPC1/VDAC1 in HUVEC assessed as reduction in mTOR phosphorylation at Ser2481 residue up to 1 uM after 24 hrs Western blot analysis; format: cell-based; conditions: Homo sapiens; how it was run: as §3

Chain of Non-selective voltage-gated ion channel VDAC1 (Homo sapiens) (P21796 whole entry): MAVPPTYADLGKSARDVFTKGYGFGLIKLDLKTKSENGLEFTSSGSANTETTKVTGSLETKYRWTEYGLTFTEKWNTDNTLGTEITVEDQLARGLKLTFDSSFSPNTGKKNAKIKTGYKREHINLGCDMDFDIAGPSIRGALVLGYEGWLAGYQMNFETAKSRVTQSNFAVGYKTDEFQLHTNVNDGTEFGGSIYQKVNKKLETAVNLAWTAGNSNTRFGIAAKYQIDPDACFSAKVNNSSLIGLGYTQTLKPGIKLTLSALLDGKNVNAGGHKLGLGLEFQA
Chain of CYP3A4 (P08684 whole entry): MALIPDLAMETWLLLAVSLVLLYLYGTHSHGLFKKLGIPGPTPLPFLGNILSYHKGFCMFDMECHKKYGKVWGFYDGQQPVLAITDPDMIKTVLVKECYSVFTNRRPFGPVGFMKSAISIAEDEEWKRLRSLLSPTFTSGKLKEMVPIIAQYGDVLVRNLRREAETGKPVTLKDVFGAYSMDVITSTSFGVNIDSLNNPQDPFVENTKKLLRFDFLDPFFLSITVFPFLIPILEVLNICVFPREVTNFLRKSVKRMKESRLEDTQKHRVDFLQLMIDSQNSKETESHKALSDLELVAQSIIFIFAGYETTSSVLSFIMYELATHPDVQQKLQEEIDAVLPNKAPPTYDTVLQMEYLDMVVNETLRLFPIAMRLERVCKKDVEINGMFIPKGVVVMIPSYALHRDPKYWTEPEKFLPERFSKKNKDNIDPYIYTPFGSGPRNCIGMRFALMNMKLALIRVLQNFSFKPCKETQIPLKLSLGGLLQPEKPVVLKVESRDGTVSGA
T1 sequence (P08684 whole entry): as above

| Compound | inhibition at 1 h, 1 µM (CYP3A4) [%] | pIC50 (HUVEC [2]) | other results |
| --- | --- | --- | --- |
| CCC(C)n1ncn(-c2ccc(N3CCN(c4ccc(OC[C@@H]5CO[C@@](CC)(c6ccc(Cl)cc6Cl)O5)cc4)CC3)cc2)c1=O (some centres undefined) |  | 6.45 | inhibition (INH) (Cytochrome P450 3A4 [1]): Not Active |
| CCC(C)n1ncn(-c2ccc(N3CCN(c4ccc(OC[C@@H]5CO[C@@](Cn6ccnc6C(C)C)(c6ccc(Cl)cc6Cl)O5)cc4)CC3)cc2)c1=O (some centres undefined) | 6 | 7.08 | Activity [3]: Active |
| CCC(C)n1ncn(-c2ccc(N3CCN(c4ccc(OC[C@@H]5CO[C@@](Cn6cccn6)(c6ccc(Cl)cc6Cl)O5)cc4)CC3)cc2)c1=O (some centres undefined) |  | 6.51 | inhibition (INH) (Cytochrome P450 3A4 [1]): Not Active |
| CCC(C)n1ncn(-c2ccc(N3CCN(c4ccc(OC[C@@H]5CO[C@@](Cn6c(C)cnc6C)(c6ccc(Cl)cc6Cl)O5)cc4)CC3)cc2)c1=O (some centres undefined) | 23 | 6.12 |  |
| CCC(C)n1ncn(-c2ccc(N3CCN(c4ccc(OC[C@@H]5CO[C@@](Cn6nnnc6-c6ccccc6)(c6ccc(Cl)cc6Cl)O5)cc4)CC3)cc2)c1=O (some centres undefined) | 18 | 6.92 |  |
| CCC(C)n1ncn(-c2ccc(N3CCN(c4ccc(OC[C@@H]5CO[C@@](CN6CCNCC6)(c6ccc(Cl)cc6Cl)O5)cc4)CC3)cc2)c1=O (some centres undefined) | 91 | 6.22 |  |
| CCC(C)n1ncn(-c2ccc(N3CCN(c4ccc(OC[C@@H]5CO[C@@](CN6CCOCC6)(c6ccc(Cl)cc6Cl)O5)cc4)CC3)cc2)c1=O (some centres undefined) | 16 | 5.93 |  |
| CCC(C)n1ncn(-c2ccc(N3CCN(c4ccc(OC[C@@H]5CO[C@@](Cn6ccnc6-c6ccccc6)(c6ccc(Cl)cc6Cl)O5)cc4)CC3)cc2)c1=O (some centres undefined) | 23 | 6.87 | Activity [4]: Active |
| CCC(C)n1ncn(-c2ccc(N3CCN(c4ccc(OC[C@@H]5COC(c6ccc(Cl)cc6Cl)O5)cc4)CC3)cc2)c1=O (mixture of isomers) |  | 6.48 | inhibition (INH) (Cytochrome P450 3A4 [1]): Not Active |
| CCC(C)n1ncn(-c2ccc(N3CCN(c4ccc(OC[C@@H]5CO[C@@](CN(C)C)(c6ccc(Cl)cc6Cl)O5)cc4)CC3)cc2)c1=O (some centres undefined) |  | 5.85 | inhibition (INH) (Cytochrome P450 3A4 [1]): Not Active |
| CCC(C)n1ncn(-c2ccc(N3CCN(c4ccc(OC[C@@H]5CO[C@@](CN6CCN(C)CC6)(c6ccc(Cl)cc6Cl)O5)cc4)CC3)cc2)c1=O (some centres undefined) | 18 | 6.40 |  |
| CCC(C)n1ncn(-c2ccc(N3CCN(c4ccc(OC[C@@H]5CO[C@@](CC6CCCC6)(c6ccc(Cl)cc6Cl)O5)cc4)CC3)cc2)c1=O (some centres undefined) |  | 6.29 | inhibition (INH) (Cytochrome P450 3A4 [1]): Not Active |
| CCC(C)n1ncn(-c2ccc(N3CCN(c4ccc(OC[C@@H]5CO[C@@](Cn6cnc(C(F)(F)F)n6)(c6ccc(Cl)cc6Cl)O5)cc4)CC3)cc2)c1=O (some centres undefined) |  | 6.57 | Activity [3]: Active; inhibition (INH) (Cytochrome P450 3A4 [1]): Not Active |
| CCC(C)n1ncn(-c2ccc(N3CCN(c4ccc(OC[C@@H]5CO[C@@](Cc6ccccc6)(c6ccc(Cl)cc6Cl)O5)cc4)CC3)cc2)c1=O (some centres undefined) |  | 6.29 | inhibition (INH) (Cytochrome P450 3A4 [1]): Not Active |
| CCC(C)n1ncn(-c2ccc(N3CCN(c4ccc(OC[C@@H]5CO[C@@](Cn6cc(C)nc6C)(c6ccc(Cl)cc6Cl)O5)cc4)CC3)cc2)c1=O (some centres undefined) | 38 | 6.31 |  |
| CCC(C)n1ncn(-c2ccc(N3CCN(c4ccc(OC[C@@H]5CO[C@@](Cn6cc(C(F)(F)F)nc6C)(c6ccc(Cl)cc6Cl)O5)cc4)CC3)cc2)c1=O (some centres undefined) |  | 6.36 | inhibition (INH) (Cytochrome P450 3A4 [1]): Not Active |

Second part, led by results:

| inhibition at 1 h, 1 µM (CYP3A4) [%] | Compound | pIC50 (HUVEC [2]) | other results |
| --- | --- | --- | --- |
| 3 | CCC(C)n1ncn(-c2ccc(N3CCN(c4ccc(OC[C@@H]5CO[C@@](CBr)(c6ccc(Cl)cc6Cl)O5)cc4)CC3)cc2)c1=O (some centres undefined) | 6.24 |  |
| 7 | CCC(C)n1ncn(-c2ccc(N3CCN(c4ccc(OC[C@@H]5CO[C@@](Cn6nnnc6C)(c6ccc(Cl)cc6Cl)O5)cc4)CC3)cc2)c1=O (some centres undefined) | 7.00 |  |
| 7 | CCc1nccn1C[C@@]1(c2ccc(Cl)cc2Cl)OC[C@@H](COc2ccc(N3CCN(c4ccc(-n5cnn(C(C)CC)c5=O)cc4)CC3)cc2)O1 (some centres undefined) | 6.65 |  |
| 71 | CCC(C)n1ncn(-c2ccc(N3CCN(c4ccc(OC[C@@H]5CO[C@@](Cn6ccnc6C)(c6ccc(Cl)cc6Cl)O5)cc4)CC3)cc2)c1=O (some centres undefined) | 6.76 |  |
| 27 | CCC(C)n1ncn(-c2ccc(N3CCN(c4ccc(OC[C@@H]5CO[C@@](Cn6nc(C)nc6C)(c6ccc(Cl)cc6Cl)O5)cc4)CC3)cc2)c1=O (some centres undefined) | 6.66 |  |
| 84 | CCC(C)n1ncn(-c2ccc(N3CCN(c4ccc(OCC5COC(Cn6cncn6)(c6ccc(Cl)cc6Cl)O5)cc4)CC3)cc2)c1=O (centres undefined) [ITRACONAZOLE] |  | Activity [3]: Active; inhibition at 5 µM (HUVEC [5]): 45% |
| 2 | CCC(C)n1ncn(-c2ccc(N3CCN(c4ccc(OC[C@@H]5CO[C@@](Cn6cnnn6)(c6ccc(Cl)cc6Cl)O5)cc4)CC3)cc2)c1=O (some centres undefined) |  | Activity [6]: Dose-dependent effect; Activity [7]: Active; Activity [3]: Active; Activity [4]: Active; Activity (HUVEC [8]): Active; pEC50 (Cytochrome P450 3A4 [9]): < 4.70; Activity (HUVEC [10]): Active |
| 30 | CCC(C)n1ncn(-c2ccc(N3CCN(c4ccc(OC[C@@H]5CO[C@@](Cn6cnc(C)n6)(c6ccc(Cl)cc6Cl)O5)cc4)CC3)cc2)c1=O (some centres undefined) | 6.57 |  |
| 99 | CCC(C)n1ncn(-c2ccc(N3CCN(c4ccc(OC[C@@H]5CO[C@@](Cn6ccnc6)(c6ccc(Cl)cc6Cl)O5)cc4)CC3)cc2)c1=O (some centres undefined) | 7.07 |  |
| 17 | CCC(C)n1ncn(-c2ccc(N3CCN(c4ccc(OC[C@@H]5CO[C@@](Cn6ncnn6)(c6ccc(Cl)cc6Cl)O5)cc4)CC3)cc2)c1=O (some centres undefined) | 6.91 |  |
| 98 | CCC(C)n1ncn(-c2ccc(N3CCN(c4ccc(OC[C@@H]5CO[C@@](Cn6cnc(C)c6)(c6ccc(Cl)cc6Cl)O5)cc4)CC3)cc2)c1=O (some centres undefined) | 6.99 |  |
